Measured values: ChEMBL document CHEMBL4715796, “Discovery of Chromane Containing Hepatitis C Virus (HCV) NS5A Inhibitors with Improved Potency against Resistance-Associated Variants” (J Med Chem, 2016)

Assays:
[1] = MRT in male Wistar Han rat at 10 mg/kg, po administered as single dose post overnight fasting measured upto 24 hrs by LC-MS/MS analysis; type: ADME, organism-based; details: in vivo
Summary of the method: (§1)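 Male Wistar Han rats were given single oral rising doses of 10, 100 or 300 mpk. AUC, Cmax, Tmax and MRT were derived from plasma exposure.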

[2] = Oral bioavailability in Beagle dog at 5 mg/kg post overnight fasting measured upto 24 hrs by LC-MS/MS analysis; type: ADME, organism-based, Canis lupus familiaris; details: in vivo
Summary of the method: (§2)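 Overnight-fasted male Wistar Han rats or Beagle dogs, two animals per group, 24 h study. IV in 60% PEG200 (rat 2 mg/kg, dog 1 mg/kg). PO in 10% Tween (rat 10 mg/kg, dog 5 mg/kg). Blood sampled up to 24 h, plasma separated by centrifugation, and drug measured by LC/MS. MRT reported for the IV route.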

[3] = Mean residence time in Beagle dog at 1 mg/kg, iv administered post overnight fasting measured upto 24 hrs by LC-MS/MS analysis; details: in vivo
[4] = Tmax in male Wistar Han rat at 300 mg/kg, po administered as single dose post overnight fasting measured upto 24 hrs by LC-MS/MS analysis; type: ADME, organism-based; details: in vivo; summary of the method: as §1
[5] = Cmax in male Wistar Han rat at 100 mg/kg, po administered as single dose post overnight fasting measured upto 24 hrs by LC-MS/MS analysis; type: ADME, organism-based; design: route oral, dose 100 mg/kg, time <=24; details: in vivo; summary of the method: as §1
[6] = Clearance in Beagle dog at 1 mg/kg, iv administered post overnight fasting measured upto 24 hrs by LC-MS/MS analysis; type: ADME, organism-based, Canis lupus familiaris; details: in vivo; summary of the method: as §2
[7] = AUC in male Wistar Han rat at 10 mg/kg, po administered as single dose post overnight fasting measured upto 24 hrs by LC-MS/MS analysis; type: ADME, organism-based; design: route oral, dose 10 mg/kg, time <=24; details: in vivo; summary of the method: as §1
[8] = Drug concentration in Beagle dog at 5 mg/kg, po measured after 24 hrs by LC/MS analysis; type: ADME, organism-based, Canis lupus familiaris; details: in vivo, read-out: Drug uptake; summary of the method: as §2
[9] = Tmax in male Wistar Han rat at 10 mg/kg, po administered as single dose post overnight fasting measured upto 24 hrs by LC-MS/MS analysis; type: ADME, organism-based; details: in vivo; summary of the method: as §1
[10] = AUC in Beagle dog at 5 mg/kg, po administered post overnight fasting measured upto 24 hrs by LC-MS/MS analysis; type: ADME, organism-based, Canis lupus familiaris; design: route oral, dose 5 mg/kg, time <=24; details: in vivo; summary of the method: as §2
[11] = Cmax in Beagle dog at 5 mg/kg, po administered post overnight fasting measured upto 24 hrs by LC-MS/MS analysis; type: ADME, organism-based, Canis lupus familiaris; design: route oral, dose 5 mg/kg, time <=24; details: in vivo; summary of the method: as §2
[12] = Cmax in male Wistar Han rat at 10 mg/kg, po administered as single dose post overnight fasting measured upto 24 hrs by LC-MS/MS analysis; type: ADME, organism-based; design: route oral, dose 10 mg/kg, time <=24; details: in vivo; summary of the method: as §1
[13] = Cmax in male Wistar Han rat at 300 mg/kg, po administered as single dose post overnight fasting measured upto 24 hrs by LC-MS/MS analysis; type: ADME, organism-based; design: route oral, dose 300 mg/kg, time <=24; details: in vivo; summary of the method: as §1
[14] = AUC in male Wistar Han rat at 100 mg/kg, po administered as single dose post overnight fasting measured upto 24 hrs by LC-MS/MS analysis; type: ADME, organism-based; design: route oral, dose 100 mg/kg, time <=24; details: in vivo; summary of the method: as §1
[15] = Tmax in male Wistar Han rat at 100 mg/kg, po administered as single dose post overnight fasting measured upto 24 hrs by LC-MS/MS analysis; type: ADME, organism-based; details: in vivo; summary of the method: as §1
[16] = AUC in male Wistar Han rat at 300 mg/kg, po administered as single dose post overnight fasting measured upto 24 hrs by LC-MS/MS analysis; type: ADME, organism-based; design: route oral, dose 300 mg/kg, time <=24; details: in vivo; summary of the method: as §1
[17] = MRT in male Wistar Han rat at 300 mg/kg, po administered as single dose post overnight fasting measured upto 24 hrs by LC-MS/MS analysis; type: ADME, organism-based; details: in vivo; summary of the method: as §1
[18] = MRT in male Wistar Han rat at 100 mg/kg, po administered as single dose post overnight fasting measured upto 24 hrs by LC-MS/MS analysis; type: ADME, organism-based; details: in vivo; summary of the method: as §1

Compound `COC(=O)N[C@H](C(=O)N1CCC[C@H]1c1ncc(-c2cc(F)c3c(c2)OC(c2ccc4c(c2)OCCC4)n2c-3cc3cc(-c4cnc([C@@H]5CCCN5C(=O)[C@@H](NC(=O)OC)C(C)C)[nH]4)ccc32)[nH]1)C(C)C.Cl.Cl` (stereo partly drawn) has an MRT [1] of 8.5 h, a bioavailability [2] of 16% and an MRT [3] of 11.4 h. The Tmax [4] was 8 h, the Cmax [5] was 350 nM and the clearance [6] was 2 mL/min/kg. It also gave an AUC at 24 h [7] of 0.42 µM·h, a concentration at 24 h [8] of 51 nM and a Tmax [9] of 5 h. It also gave an AUC at 24 h [10] of 6.92 µM·h, a Cmax [11] of 1220 nM and a Cmax [12] of 40 nM. For the same compound, the Cmax [13] was 400 nM, the AUC at 24 h [14] was 5.9 µM·h and the Tmax [15] was 5 h. The AUC at 24 h [16] was 4.9 µM·h, the MRT [17] was 11 h and the MRT [18] was 13 h.
